This note sets out measurements from ChEMBL document CHEMBL3751796, “Structure-Based Discovery of Novel Cyclophilin A Inhibitors for the Treatment of Hepatitis C Virus Infections” (J Med Chem, 2015).

SMILES strings stand for the structures. pEC50: −log10 of the molar value.

As a reminder, the pEC50 is −log10 of the EC50, conventionally taken in molar units. The term CC50 denotes the concentration giving 50% cytotoxicity.

One data set concerns Hepatitis C virus. The data set is described as follows: Antiviral activity against recombinant HCV genotype 2a JFH1 infected in human […] for 5 hrs measured on day 3 post infection by luciferase reporter gene assay. The conditions noted are these: JFH-1, Huh-7. The class given is functional, organism-based, Hepacivirus hominis. The method, boiled down:
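Huh7.5 cells infected with JFH1-Luc virus (MOI 0.004) for 5 h at 37 °C with 3-fold serial dilutions of compound. Renilla luciferase read from lysates on day 3 postinfection to derive EC50.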
On the technique in general: Reporter assays use an easily measured gene product as a stand-in for the process of interest.

Data set [1] is described as follows: Cytotoxicity against mock-infected human Huh7.5 cells assessed as reduction in cell viability incubated for 5 hrs by MTT assay. Type of data set: cell-based, Huh-7. Conditions: mock-infected Huh7.5 cells. The method, boiled down: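 Mock-infected Huh7.5 cells run alongside the JFH1-Luc antiviral assay with 3-fold serial dilutions. Viability read by MTT assay to give CC50.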
(In general: Tetrazolium assays rely on reduction of a dye to a coloured formazan, in cell work by metabolically active cells.)

The nature of data set [2]: Selectivity index, ratio of CC50 for mock-infected human Huh7.5 cells to EC50 for recombinant HCV genotype 2a JFH1. The arrangement: species or system Huh-7. The method, boiled down: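 Huh7.5 cells infected with JFH1-Luc virus (MOI 0.004, 5 h, 37 °C) in the presence of 3-fold serial dilutions. EC50 came from Renilla luciferase on day 3. CC50 came from MTT viability of mock-infected Huh7.5 cells treated in parallel. SI = CC50/EC50.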

Take `COc1cccc(CCN(C(=O)c2ccc(Cl)nc2)C(C(=O)NC2CCCCC2)c2ccc([N+](=O)[O-])cc2)c1` (configuration not stated): the pEC50 in the data set with Hepatitis C virus was 5.14. In addition, the 50% cytotoxic concentration (CC50) at 5 h in data set [1] was over 100 µM. Besides, the “Ratio CC50/EC50” value in data set [2] was over 13.8.

Turning to `COc1ccc(N(C(=O)Cc2c[nH]c3ccccc23)C(C(=O)NC2CCCCC2)c2ccc(F)cc2)cc1` (configuration not stated), the pEC50 in the data set on Hepatitis C virus is 4.58. Also, the CC50 at 5 h in data set [1] came to 63.6 µM. Besides, in data set [2], the “Ratio CC50/EC50” value came out at 2.4.

As to `COc1ccc(N(C(=O)Cc2c[nH]c3ccccc23)C(C(=O)NC2CCCCC2)c2ccc(OC)c(OC)c2OC)cc1OC` (configuration not stated), in the data set on Hepatitis C virus, the negative logarithm of the EC50 (pEC50) is under 4.57. Further, in data set [1], the half-maximal cytotoxic concentration (CC50) at 5 h came to 27.1 µM.

As for `COc1ccc(N(C(=O)c2cccc(C)c2C)C(C(=O)NC2CCCCC2)c2ccc(O)cc2)cc1OC` (configuration not stated), the pEC50 in the data set with Hepatitis C virus is 4.94. Further, the CC50 at 5 h in data set [1] was found to be 69.8 µM. The “Ratio CC50/EC50” value in data set [2] worked out at 6.1.

Take `COc1ccc(CCC(=O)N(c2ccc(Br)cc2)C(C(=O)NC2CCCCC2)c2ccc([N+](=O)[O-])cc2)cc1` (configuration not stated): the pEC50 in the data set with Hepatitis C virus was 5.21. The CC50 at 5 h in data set [1] amounted to 9.8 µM. Also, the “Ratio CC50/EC50” value in data set [2] was 1.6.

As to `CC(C)c1ccc(N(C(=O)c2ccccc2)C(C(=O)NC2CCCCC2)c2ccc(Cl)cc2)cc1` (configuration not stated), in the data set on Hepatitis C virus, the negative logarithm of the EC50 (pEC50) was 5.17. The 50% cytotoxic concentration (CC50) at 5 h in data set [1] came to 64.5 µM. Further, the “Ratio CC50/EC50” value in data set [2] is listed as 9.6.

Turning to `COc1ccc(C(C(=O)NC2CCCCC2)N(C(=O)Cc2c[nH]c3ccccc23)c2ccccc2)cc1OC` (configuration not stated), the negative-log EC50 (pEC50) with Hepatitis C virus was under 4.65. The 50% cytotoxic concentration (CC50) at 5 h in data set [1] was determined as 22.5 µM.

With `NC(=O)c1ncn([C@@H]2O[C@H](CO)[C@@H](O)[C@H]2O)n1` [RIBAVIRIN], the pEC50 in the data set on Hepatitis C virus was 4.79. Besides, the CC50 at 5 h in data set [1] is over 100 µM. For the same molecule, in data set [2], the “Ratio CC50/EC50” value was over 6.1.

`O=C(NC1CCCCC1)C(c1ccc(Cl)cc1)N(C(=O)Cc1c[nH]c2ccccc12)c1ccccc1` (configuration not stated): the negative logarithm of the EC50 (pEC50) with Hepatitis C virus was 5.48. Further, the CC50 at 5 h in data set [1] was found to be 10.2 µM. Besides, the “Ratio CC50/EC50” value in data set [2] stood at 3.1.

Regarding `COc1ccc([N+](=O)[O-])c(C(=O)N(CCc2ccc(OC)c(OC)c2)C(C(=O)NC2CCCCC2)c2ccc([N+](=O)[O-])cc2)c1` (configuration not stated), in the data set on Hepatitis C virus, the pEC50 was 4.46. In data set [1], the half-maximal cytotoxic concentration (CC50) at 5 h was over 100 µM. The “Ratio CC50/EC50” value in data set [2] is over 2.8.

With `COc1ccc(CCC(=O)N(c2ccc(OC)c(OC)c2)C(C(=O)NC2CCCCC2)c2ccc(Cl)cc2)cc1` (configuration not stated), in the data set on Hepatitis C virus, the negative-log EC50 (pEC50) is 4.51. Besides, in data set [1], the half-maximal cytotoxic concentration (CC50) at 5 h was determined as 57.4 µM. For the same molecule, the “Ratio CC50/EC50” value in data set [2] was determined as 1.8.

With `COc1cc(C(C(=O)NC2CCCCC2)N(C(=O)Cc2c[nH]c3ccccc23)c2ccccc2)cc(OC)c1OC` (configuration not stated), the negative logarithm of the EC50 (pEC50) with Hepatitis C virus was 4.79. Also, the half-maximal cytotoxic concentration (CC50) at 5 h in data set [1] came out at 36.8 µM. Besides, in data set [2], the “Ratio CC50/EC50” value is 2.2.

For `O=C(NC1CCCCC1)C(c1ccccc1)N(C(=O)Cc1c[nH]c2ccccc12)c1ccccc1` (configuration not stated), in the data set on Hepatitis C virus, the negative logarithm of the EC50 (pEC50) is under 4.52. Moreover, the half-maximal cytotoxic concentration (CC50) at 5 h in data set [1] was 30.5 µM.

Regarding `CCCCCNC(=O)C(c1ccc2c(c1)OCO2)N(C(=O)CCCC)c1ccc(OC)c(OC)c1` (configuration not stated), in the data set on Hepatitis C virus, the negative logarithm of the EC50 (pEC50) is under 4.49. The CC50 at 5 h in data set [1] worked out at 32.2 µM.

For the molecule `COc1ccc(CCC(=O)N(c2ccc(C(C)C)cc2)C(C(=O)NC2CCCCC2)c2ccc(Cl)cc2)cc1` (configuration not stated), in the data set with Hepatitis C virus, the negative logarithm of the EC50 (pEC50) was under 4.00. Also, in data set [1], the CC50 at 5 h is over 100 µM.

As for `COc1ccc(N(C(=O)c2cc(C)ccc2C)C(C(=O)NC2CCCCC2)c2ccc([N+](=O)[O-])cc2)cc1OC` (configuration not stated), the negative-log EC50 (pEC50) in the data set on Hepatitis C virus was 5.10. Also, the CC50 at 5 h in data set [1] was 68.3 µM. Besides, the “Ratio CC50/EC50” value in data set [2] was determined as 8.6.

For the molecule `COc1ccc(N(C(=O)Cc2c[nH]c3ccccc23)C(C(=O)NC2CCCCC2)c2ccc([N+](=O)[O-])cc2)cc1` (configuration not stated), the pEC50 with Hepatitis C virus is 5.60. Also, the half-maximal cytotoxic concentration (CC50) at 5 h in data set [1] was 8.5 µM. In data set [2], the “Ratio CC50/EC50” value was determined as 3.4.

Regarding `CC(=O)N(c1ccc(C(C)C)cc1)C(C(=O)NC1CCCCC1)c1ccc(Cl)cc1` (configuration not stated), the pEC50 with Hepatitis C virus is 4.97. Besides, the cytotoxic concentration (CC50) at 5 h in data set [1] turned out to be 89.2 µM. Further, the “Ratio CC50/EC50” value in data set [2] is listed as 8.2.

On to `COc1ccc(CCN(C(=O)c2ccccc2)C(C(=O)NC2CCCCC2)c2ccc([N+](=O)[O-])cc2)cc1OC` (configuration not stated), for which, in the data set on Hepatitis C virus, the pEC50 is 5.05. In addition, the half-maximal cytotoxic concentration (CC50) at 5 h in data set [1] is over 100 µM. Besides, the “Ratio CC50/EC50” value in data set [2] is recorded as over 11.2.

As for `COc1cccc(CCC(=O)N(c2ccc(OC)c(OC)c2)C(C(=O)NC2CCCCC2)c2ccc(O)cc2)c1` (configuration not stated), the pEC50 in the data set on Hepatitis C virus is 4.81. In data set [1], the cytotoxic concentration (CC50) at 5 h turned out to be 51.5 µM. Besides, the “Ratio CC50/EC50” value in data set [2] is recorded as 3.3.

With `COc1ccccc1N(C(=O)Cc1c[nH]c2ccccc12)C(C(=O)NC1CCCCC1)c1cc(OC)c(OC)c(OC)c1` (configuration not stated), the negative logarithm of the EC50 (pEC50) in the data set on Hepatitis C virus is under 4.63. Moreover, the half-maximal cytotoxic concentration (CC50) at 5 h in data set [1] came to 23.2 µM.
